Test results: article PMC5756068 (Nature chemical biology, 2016)

Tests used:
Mia Paca-2 cells = test: Downstream effects of peptide expression, Western blot, Mia Paca-2; type: cell-based
MDM2 [1] = test: FRET microscopy, peptide-GFP and MDM2-mCherry; type: binding; details: HEK293T cells, confocal FRET microscopy, 48 h after transfection
How it was run: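 HEK293T cells were seeded at 5 × 10^4 per well on poly-L-lysine-coated glass coverslips and kept at 37°C in 5% CO2. They were co-transfected with GFP-fused peptide and mCherry-fused target, then fixed with 4% paraformaldehyde 48 h later, washed in PBS and imaged by confocal FRET microscopy at room temperature. Laser power and PMT gain were held constant. […] excitation was used with FRET detection at […]. Net FRET was obtained by subtracting GFP bleed-through and mCherry direct emission. Controls expressed GFP and/or mCherry alone.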

Panc 02.03 cells = test: Downstream effects of peptide expression, Western blot, Panc 02.03; type: cell-based
RWP1 cells [2] = test: Downstream effects of peptide expression, Western blot, RWP1; type: cell-based, human
MDM2 [3] = test: shRNA-induced cell viability rescue, MDM2 knockdown; type: cell-based; details: shRNA cells transfected with peptide; triplicate
[4] = Downstream effect of peptide, gels of Fig. 4 and Supplementary Fig. 7; type: cell-based; details: triplicate; cell line not stated
HEK293T cells = test: Downstream effects of peptide expression, Western blot, HEK293T; type: cell-based, human
[5] = tested on: AKT (S473) phosphorylation in RWP1 cells; test: Serum-induced AKT; type: cell-based, human; details: RWP1 starved 24 hours, 10% FBS for 20 minutes; Western blot
How it was run: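 Peptide expressed or not in RWP1 cells, which were starved 24 h and then given 10% FBS for 20 min. Lysate proteins run on 10% Bis-Tris SDS-PAGE and transferred to PVDF. Blots probed with anti-AKT (1:1000) or anti-phospho-AKT S473 (1:1000), then HRP secondary (1:2500), with ECL detection. Paired with HEK293T cells treated the same way.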

RWP1 cells [6] = test: Cell viability with synthetic lipidated peptides, RWP1; type: cell-based, human; details: duplicate
cell cycle = test: FACS analysis of cell cycle; type: cell-based; details: triplicate
SFN = test: shRNA-induced cell viability rescue, SFN knockdown; type: cell-based; details: shRNA cells transfected with peptide; triplicate
GCHFR = test: shRNA-induced cell viability rescue, GCHFR knockdown; type: cell-based; details: shRNA cells transfected with peptide; triplicate

In the case of ETFSDLW, the p21 level (Mia Paca-2 cells) was “increase in p21 levels”, the p53 level (Mia Paca-2 cells) was “decrease in degradation of p53” and the “FRET signal with MDM2” value (MDM2 [1]) was “Positive FRET signals”. The p21 level (Panc 02.03 cells) was “increase in p21 levels”, the p53 level (Panc 02.03 cells) was “decrease in degradation of p53” and the p21 level (RWP1 cells [2]) was “increase in p21 levels”. For the same substance, the p53 level (RWP1 cells [2]) was “decrease in degradation of p53”, the “rescue of peptide phenotype by knockdown of MDM2” value (MDM2 [3]) was “showed rescue of the peptide phenotype” and the P53 level [4] was “increasing P53 levels”.

In the case of KFFCTIL, the p21 level (Panc 02.03 cells) was “increased the expression of p21”, the “phospho-AKT (S473) level” value (Panc 02.03 cells) was “decrease of the level of phospho-AKT (S473)” and the p21 level (RWP1 cells [2]) was “increased the expression of p21”. The “phospho-AKT (S473) level” value (RWP1 cells [2]) was “decrease of the level of phospho-AKT (S473)”, the “phospho-AKT (S473) level” value (HEK293T cells) was “did not affect the level of phospho-AKT” and the “serum-induced AKT phosphorylation” value [5] was “inhibited the increase in AKT phosphorylation”.

In the case of PSSLAYSLKKH, the p21 level (Mia Paca-2 cells) was “accumulation of p53 and p21”, the p53 level (Mia Paca-2 cells) was “accumulation of p53 and p21” and the p21 level (Panc 02.03 cells) was “accumulation of p53 and p21”. The p53 level (Panc 02.03 cells) was “accumulation of p53 and p21”, the p21 level (RWP1 cells [2]) was “accumulation of p53 and p21” and the p53 level (RWP1 cells [2]) was “accumulation of p53 and p21”. The p21 level (HEK293T cells) was “did not affect the level of p53 and p21” and the p53 level (HEK293T cells) was “did not affect the level of p53 and p21”.

In the case of Pal-NPFREKKFFCTIL-NH2 [GNG4-1], the “effect on cell viability (in words)” value (RWP1 cells [6]) was “strong dosage dependent effects on cell viability”.

With Pal-PSSLAYSLKKH-OH [INCENP-1] the “effect on cell viability (in words)” value (RWP1 cells [6]) was “strong dosage dependent effects on cell viability”.

In the case of Pal-RTLSQLYCSYGPLT-OH [MUS81-1], the “effect on cell viability (in words)” value (RWP1 cells [6]) was “strong dosage dependent effects on cell viability”.

In the case of RTLSQLYCSYGPLT, the p21 level (Panc 02.03 cells) was “increases the expression of p53 and p21”, the p53 level (Panc 02.03 cells) was “increases the expression of p53 and p21” and the p21 level (RWP1 cells [2]) was “increases the expression of p53 and p21”. For the same substance, the p53 level (RWP1 cells [2]) was “increases the expression of p53 and p21”.

With TEGPDSD the cdc2 expression (Mia Paca-2 cells) was “reduced expression of both cyclin B1 and cdc2”, the “cyclin A2 expression” value (Mia Paca-2 cells) was “increase of cyclin A2 expression” and the “cyclin B1 expression” value (Mia Paca-2 cells) was “reduced expression of both cyclin B1 and cdc2”. The “effect on cell cycle” value (cell cycle; FACS, DAPI, 24, 72 and 120 hours, cell line not stated) was “cell cycle arrest in G2”, the “percentage of GFP positive cells vs GFP alone” value (cell cycle; different time points) was “similar” and the “rescue of peptide phenotype by knockdown of SFN” value (SFN) was “showed rescue of the peptide phenotype”. The “cyclin A2 expression” value (Panc 02.03 cells) was “increase of cyclin A2 expression”, the cdc2 expression (RWP1 cells [2]) was “reduced expression of both cyclin B1 and cdc2” and the “cyclin A2 expression” value (RWP1 cells [2]) was “increase of cyclin A2 expression”. For the same substance, the “cyclin B1 expression” value (RWP1 cells [2]) was “reduced expression of both cyclin B1 and cdc2”, the cdc2 level [4] was “decrease in cyclin B1 and cdc2 levels” and the “cyclin A level” value [4] was “increase in cyclin A”. For the same substance, the “cyclin B1 level” value [4] was “decrease in cyclin B1 and cdc2 levels”.

For VWCLHKE, the “rescue of peptide phenotype by knockdown of GCHFR” value (GCHFR) was “showed rescue of the peptide phenotype”.
